# Laboratory results published in article PMC9925696 (Neuro-Oncology, 2022).
# “Also recorded” adds a separate entry of the source. Marks after values point to notes of the source that are not given here.
# Key:
# [1] = system: D-2-hydroxyglutarate (D-2-HG); experiment: D-2-HG concentration in resected tumor tissue; type: in vivo, human
# Outline: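 Patients with IDH1-R132 glioma who were scheduled for salvage surgery after progression took the oral test compound twice daily until surgery. Tumor was resected on the day of surgery, homogenized in 0.1 w/v% bovine serum albumin solution, and derivatized with diacetyl-l-tartaric anhydride. D-2-HG was then quantified by LC-MS/MS against a commercial D-2-HG reference standard. On-treatment values were compared with matched archived frozen tumor from previous surgery, where available.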
# [2] = mice, preclinical; cited from earlier work
# [3] = DS-1001 concentration in resected tumor tissue, plasma and CSF; type: in vivo, human; conditions: for DS-1001 concentration in resected tumor tissue: free form
# Outline: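 Drug levels were measured by validated LC-MS/MS and expressed as the free form. CSF was collected at screening and on cycle 1 day 15 (±3 days). Resected tumor and matched plasma were taken on the day of salvage surgery, after oral twice-daily dosing continued until surgery. Where a patient gave several tumor samples, the range is given. The brain/plasma ratio used the matched plasma sample.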
# [4] = Plasma pharmacokinetics of DS-1001; type: in vivo, human; conditions: for Increase in Cmax and AUC0-8 h with dose: day 1 and day 8 of cycle 1
# [5] = Safety evaluation; type: in vivo, human
# Outline: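 Adults (≥20 years) with recurrent/progressive grade 2-4 IDH1-R132 glioma received oral twice-daily dosing in 21-day cycles at 125-1400 mg (six levels). Escalation used a modified continual reassessment method (Bayesian logistic regression, overdose control) with cohorts of 3-6 patients and DLT assessment over the 21-day cycle. TEAEs were recorded up to 28 days after the last dose, graded by CTCAE v4.0 and counted once per patient at worst severity. LVEF was monitored by echocardiography or MUGA.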
# [6] = system: recurrent/progressive IDH1-mutant (R132) glioma; experiment: Tumor response by RANO / RANO-LGG, PFS, treatment duration; type: in vivo, human; conditions: for Duration of CR: still on treatment
# Outline: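 MRI was performed every 6 weeks. Investigators classed tumors at enrollment as contrast-enhancing (assessed by RANO) or non-enhancing (assessed by RANO-LGG). Longest and orthogonal diameters were measured on the largest FLAIR/T2 slice. Best overall response required a confirmatory scan at least 4 weeks later. ORR counted CR, PR and MR. PFS ran from first dose to progression or death. Dosing was oral twice daily, continued until progression or intolerable toxicity.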
# [7] = system: orthotopic patient-derived xenograft model; conditions: continuous administration, preclinical; cited from earlier work
# [8] = Patient #003, 500 mg bid, 16.9 h after last dose
# [9] = Patient #006, 700 mg bid, 7.2 h after last dose
# [10] = 12 non-enhancing tumors, RANO-LGG
# [11] = non-enhancing (n = 12), RANO-LGG
smiles,measurement,setting,value
Cc1cn(C(=O)c2c(-c3c(Cl)cc(Cl)cc3Cl)noc2C(C)(C)F)c2cccc(/C=C/C(=O)O)c12 [DS-1001],D-2-HG in on-treatment tumor tissue versus pre-treatment samples,[1]; 125 mg bid,significantly lower levels of D-2-HG compared with the pre-treatment samples
same,D-2-HG in on-treatment tumor tissue versus archived samples,"[1]; seven on-treatment samples, 125-700 mg bid",significantly lower amount of D-2-HG compared with pre-study archived samples; also recorded: extremely low compared with matched archived samples; also recorded: lower than archived samples; also recorded: significantly low levels of D-2-HG
same,Distribution to the brain,[2],good distribution to the brain
same,Brain/plasma concentration ratio,[3]; [8],0.77
same,DS-1001 concentration in resected tumor tissue,[3]; [8],5720 ng/g tissue
same,Brain/plasma concentration ratio,"[3]; Patient #004, 500 mg bid, 4.1, 4.2 h after last dose",0.19
same,Brain/plasma concentration ratio,[3]; [9],0.58
same,DS-1001 concentration in resected tumor tissue,[3]; [9],6130 ng/g tissue
same,DS-1001 in CSF,[3]; day 15 of cycle 1,appeared in CSF
same,Brain / tumor distribution of DS-1001,"[3]; resected tumor samples, salvage surgery",favorable brain distribution; also recorded: a high drug concentration was detected in all resected tumor samples
same,Increase in Cmax and AUC0-8 h with dose,[4]; 125 to 700 mg bid,approximately dose-proportional
same,Increase in Cmax and AUC0-8 h with dose,[4]; 700 to 1400 mg bid,less than dose-proportional
same,Median Tmax across dose range,"[4]; day 1 of cycle 1, 125-1400 mg bid",2 to 6 h
same,Median Tmax across dose range,"[4]; day 8 of cycle 1, 125-1400 mg bid",2 to 4 h
same,Steady-state levels achieved (plasma trough plateau),"[4]; most dose levels, except 1400 mg bid, data not shown",≤ 4 days
same,Patients with at least 1 AE of any grade or causality,[5]; 45 of 47,95.7%
same,Tolerability / safety profile,[5]; 125-1400 mg bid oral,well tolerated; also recorded: favorable safety profile
same,Maximum tolerated dose (MTD),"[5]; 125-1400 mg bid oral, highest dose level 1400 mg bid",not reached
same,"Alanine aminotransferase increased, all grades",[5]; N = 47,4 (8.5) n (%)
same,"Alanine aminotransferase increased, grade 3",[5]; N = 47,3 (6.4) n (%)
same,"All AEs, grade 3",[5]; N = 47,20 (42.6) n (%)
same,"Alopecia, all grades",[5]; N = 47,13 (27.7) n (%)
same,"Alopecia, grade 3",[5]; N = 47,0 n (%)
same,"Arthralgia, all grades",[5]; N = 47,13 (27.7) n (%)
same,"Arthralgia, grade 3",[5]; N = 47,1 (2.1) n (%)
same,"Aspartate aminotransferase increased, all grades",[5]; N = 47,3 (6.4) n (%)
same,"Aspartate aminotransferase increased, grade 3",[5]; N = 47,2 (4.3) n (%)
same,"Back pain, all grades",[5]; N = 47,10 (21.3) n (%)
same,"Back pain, grade 3",[5]; N = 47,0 n (%)
same,"Decreased appetite, all grades",[5]; N = 47,5 (10.6) n (%)
same,"Decreased appetite, grade 3",[5]; N = 47,0 n (%)
same,"Diarrhea, all grades",[5]; N = 47,22 (46.8) n (%)
same,"Diarrhea, grade 3",[5]; N = 47,2 (4.3) n (%)
same,Dose interruption due to arthralgia,[5]; N = 47,10.6%
same,Dose interruption due to neutrophil count decreased,[5]; N = 47,12.8%
same,Dose reduction associated with alanine aminotransferase increased,[5]; N = 47,4.3%
same,Dose reduction associated with arthralgia,[5]; N = 47,10.6%
same,Dose reduction associated with back pain,[5]; N = 47,6.4%
same,Dose reduction associated with neck pain,[5]; N = 47,2.1%
same,Dose reduction associated with neutrophil count decreased,[5]; N = 47,6.4%
same,Dose reduction associated with white blood cell count decreased,[5]; N = 47,4.3%
same,"Dry skin, all grades",[5]; N = 47,10 (21.3) n (%)
same,"Dry skin, grade 3",[5]; N = 47,0 n (%)
same,"Feces soft, all grades",[5]; N = 47,6 (12.8) n (%)
same,"Feces soft, grade 3",[5]; N = 47,0 n (%)
same,Grade 4 or 5 AEs or serious drug-related AEs,[5]; N = 47,No grade 4 or 5 AEs or serious drug-related AEs were reported
same,"Headache, all grades",[5]; N = 47,11 (23.4) n (%)
same,"Headache, grade 3",[5]; N = 47,1 (2.1) n (%)
same,"Hypophosphatemia, all grades",[5]; N = 47,2 (4.3) n (%)
same,"Hypophosphatemia, grade 3",[5]; N = 47,2 (4.3) n (%)
same,"Nasopharyngitis, all grades",[5]; N = 47,7 (14.9) n (%)
same,"Nasopharyngitis, grade 3",[5]; N = 47,0 n (%)
same,"Nausea, all grades",[5]; N = 47,12 (25.5) n (%)
same,"Nausea, grade 3",[5]; N = 47,0 n (%)
same,"Neutrophil count decreased, all grades",[5]; N = 47,7 (14.9) n (%)
same,"Neutrophil count decreased, grade 3",[5]; N = 47,6 (12.8) n (%)
same,Patients with TEAEs associated with dose reduction,[5]; N = 47,27.7%
same,Patients with at least 1 dose interruption due to TEAEs,[5]; N = 47,57.4%
same,Patients with at least 1 grade 3 AE (TEAE),[5]; N = 47,42.6%
same,"Pruritus, all grades",[5]; N = 47,14 (29.8) n (%)
same,"Pruritus, grade 3",[5]; N = 47,0 n (%)
same,"Rash, all grades",[5]; N = 47,11 (23.4) n (%)
same,"Rash, grade 3",[5]; N = 47,0 n (%)
same,"Skin hyperpigmentation, all grades",[5]; N = 47,25 (53.2) n (%)
same,"Skin hyperpigmentation, grade 3",[5]; N = 47,0 n (%)
same,"Vomiting, all grades",[5]; N = 47,9 (19.1) n (%)
same,"Vomiting, grade 3",[5]; N = 47,0 n (%)
same,"White blood cell count decreased, all grades",[5]; N = 47,3 (6.4) n (%)
same,"White blood cell count decreased, grade 3",[5]; N = 47,3 (6.4) n (%)
same,"Alanine aminotransferase increased, grade 3","[5]; N = 47, text",6.4%
same,"Alopecia, any grade","[5]; N = 47, text",27.7%
same,"Arthralgia, any grade","[5]; N = 47, text",27.7%
same,"Aspartate aminotransferase increased, grade 3","[5]; N = 47, text",4.3%
same,"Back pain, any grade","[5]; N = 47, text",21.3%
same,"Diarrhea, any grade","[5]; N = 47, text",46.8%
same,"Diarrhea, grade 3","[5]; N = 47, text",4.3%
same,"Dry skin, any grade","[5]; N = 47, text",21.3%
same,"Headache, any grade","[5]; N = 47, text",23.4%
same,"Hypophosphatemia, grade 3","[5]; N = 47, text",4.3%
same,"Nausea, any grade","[5]; N = 47, text",25.5%
same,"Neutrophil count decreased, grade 3","[5]; N = 47, text",12.8%
same,"Pruritus, any grade","[5]; N = 47, text",29.8%
same,"Rash, any grade","[5]; N = 47, text",23.4%
same,"Skin hyperpigmentation, any grade","[5]; N = 47, text",53.2%
same,"White blood cell count decreased, grade 3","[5]; N = 47, text",6.4%
same,Dose-limiting toxicity (DLT),[5]; at 1000 mg bid,"One DLT, grade 3 white blood cell count decreased"
same,Dose modification due to pain,[5]; doses ≤250 mg bid,no dose modification due to pain
same,Dose modification due to pain,[5]; doses ≥500 mg bid,most patients who received long-term administration of DS-1001 required dose modifications due to episodes of pain
same,Discontinued due to an AE (alanine aminotransferase increased),[5]; of 39 patients who discontinued,1 patients
same,"All AEs, all grades",[5]; safety analysis set N = 47,45 (95.7) n (%)
same,Response by 1p/19q codeletion status,[6]; 1p/19q-codeleted vs non-codeleted,Measurable response was observed in both 1p/19q-codeleted and non-codeleted cases
same,Number of MRs,[6]; [10],3
same,Number of PRs,[6]; [10],1
same,Number of CRs,"[6]; 35 enhancing tumors, RANO",2
same,Number of PRs,"[6]; 35 enhancing tumors, RANO",4
same,Median response duration,[6]; both lesion types,has not been reached
same,Doses at which responses were observed,[6]; data limited,≥ 125 mg bid
same,Confirmed best overall response: complete response,"[6]; enhancing (n = 35), RANO",2 (5.7) n (%)
same,Confirmed best overall response: partial response,"[6]; enhancing (n = 35), RANO",4 (11.4) n (%)
same,Confirmed best overall response: progressive disease,"[6]; enhancing (n = 35), RANO",17 (48.6) n (%)
same,Confirmed best overall response: stable disease,"[6]; enhancing (n = 35), RANO",11 (31.4) n (%)
same,Objective response rate,"[6]; enhancing (n = 35), RANO",6 (17.1) n (%)
same,Confirmed best overall response: not evaluated,"[6]; enhancing (n = 35), treatment discontinued before first response assessment",1 (2.9)^b n (%)
same,Median progression-free survival,"[6]; enhancing glioma cohort, all doses, 95% CI 6.1 to 17.7 weeks",10.4 weeks
same,Median progression-free survival,"[6]; enhancing glioma cohort, 95% CI 6.1 to 17.7 months (abstract)",10.4 months
same,Patients with tumor measurements decreased from baseline,"[6]; enhancing tumors, 15 of 35",42.9%
same,Objective response rate,"[6]; enhancing tumors, RANO",17.1%
same,Confirmed best overall response: not evaluated,[6]; non-enhancing (n = 12),0 (0.0) n (%)
same,Confirmed best overall response: complete response,[6]; [11],0 (0.0) n (%)
same,Confirmed best overall response: minor response,[6]; [11],3 (25.0) n (%)
same,Confirmed best overall response: partial response,[6]; [11],1 (8.3) n (%)
same,Confirmed best overall response: progressive disease,[6]; [11],0 (0.0) n (%)
same,Confirmed best overall response: stable disease,[6]; [11],8 (66.7) n (%)
same,Objective response rate,[6]; [11],4 (33.3) n (%)
same,Median progression-free survival,"[6]; non-enhancing glioma cohort, 95% CI 24.1 to not reached",not reached
same,Patients with tumor measurements decreased from baseline,"[6]; non-enhancing tumors, 11 of 12",91.7%
same,Objective response rate,"[6]; non-enhancing tumors, RANO-LGG",33.3%
same,Duration of CR,[6]; patient with IDH1-mutant anaplastic oligodendroglioma,approximately 95 weeks
same,Duration of CR,"[6]; patient with astrocytoma (IDH-mutant, grade 4)",approximately 174 weeks
same,D-2-HG,[7],D-2-HG reduction
same,Tumor growth,[7],Tumor growth inhibition
